Results published in ChEMBL document CHEMBL5724801, “EUbOPEN Chemogenomics Library - Multiplex” (2024).
Values joined by “and” are separate entries in the source; they are usually repeats but may differ in a detail not shown here. Equal values may be shown once.

Tested on: U2OS
Assay: Multiplex assay against U2OS
Format: toxicity, cell-based
Details: human
Outline: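 Imaging took place on a CQ1 microscope at 37°C and 5% CO2 once compound had been added to live cells stained at seeding with Hoechst33342, BioTracker Green Microtubule Cytoskeleton Dye, MitoTracker Red and Annexin V Alexa Fluor 680. CellPathfinder machine-learning gating classed cells as Hoechst high-intensity objects or normal cells, classed normal cells as having healthy, pyknosed or fragmented nuclei, and classed pyknosed cells as mitotic or apoptotic. Tubulin, mitochondrial-mass and membrane-permeability phenotypes are per cents of the healthy-nucleus cells.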

[1] = 12 h, 1 µM, compound concentration 1 uM
[2] = 12 h, 10 µM, compound concentration 10 uM
[3] = 24 h, 1 µM, compound concentration 1 uM
[4] = 24 h, 10 µM, compound concentration 10 uM
[5] = 48 h, 1 µM, compound concentration 1 uM
[6] = 48 h, 10 µM, compound concentration 10 uM

O=C(O)CCC/C=C\CC1C(O)CC(O)C1/C=C/C(O)COc1cccc(Cl)c1 (centres undefined) [CLOPROSTENOL]
Population Apoptotic (%) [1]: 77% and 75% | Population Fragmented Nuclei (%) [1]: 30% and 11% | Population Healthy Nuclei (%) [1]: 60% and 82% | Population Hoechst High Intensity Objects (%) [1]: 3% and 0% | Population Membrane Permeable-Phenotype (%) [1]: 2% and 6% | Population Mitochondria Different-Phenotype (%) [1]: 0% and 3% | Population Mitotic Cells (%) [1]: 22% and 25% | Population Normal (%) [1]: 96% and 100% | Population Pyknosed Nuclei (%) [1]: 9% and 6% | Population Tubulin-Different-Phenotype (%) [1]: 1% and 2% | Total Cell Count [1]: 201 and 129 | Population Apoptotic (%) [2]: 92% and 45% | Population Healthy Nuclei (%) [2]: 60% and 81% | Population Hoechst High Intensity Objects (%) [2]: 2% and 0% | Population Membrane Permeable-Phenotype (%) [2]: 8% and 9% | Population Mitochondria Different-Phenotype (%) [2]: 1% and 6% | Population Normal (%) [2]: 97% and 100% | Population Pyknosed Nuclei (%) [2]: 10% and 8% | Population Tubulin-Different-Phenotype (%) [2]: 3% | Total Cell Count [2]: 272 and 131 | Population Apoptotic (%) [3]: 81% and 75% | Population Fragmented Nuclei (%) [3]: 24% and 15% | Population Healthy Nuclei (%) [3]: 63% and 77% | Population Hoechst High Intensity Objects (%) [3]: 1% and 0% | Population Membrane Permeable-Phenotype (%) [3]: 4% and 6% | Population Mitochondria Different-Phenotype (%) [3]: 2% | Population Mitotic Cells (%) [3]: 18% and 25% | Population Normal (%) [3]: 98% and 100% | Population Pyknosed Nuclei (%) [3]: 11% and 7% | Population Tubulin-Different-Phenotype (%) [3]: 2% and 4% | Total Cell Count [3]: 237 and 157 | Population Apoptotic (%) [4]: 90% and 70% | Population Fragmented Nuclei (%) [4]: 23% and 11% | Population Healthy Nuclei (%) [4]: 66% and 82% | Population Hoechst High Intensity Objects (%) [4]: 2% and 0% | Population Membrane Permeable-Phenotype (%) [4]: 7% and 11% | Population Mitochondria Different-Phenotype (%) [4]: 2% and 4% | Population Mitotic Cells (%) [4]: 10% and 30% | Population Normal (%) [4]: 97% and 100% | Population Pyknosed Nuclei (%) [4]: 10% and 5% | Population Tubulin-Different-Phenotype (%) [4]: 3% and 4% | Total Cell Count [4]: 306 and 177 | Population Apoptotic (%) [5]: 89% and 81% | Population Fragmented Nuclei (%) [5]: 20% and 11% | Population Healthy Nuclei (%) [5]: 70% and 81% | Population Hoechst High Intensity Objects (%) [5]: 1% and 0% | Population Membrane Permeable-Phenotype (%) [5]: 2% and 6% | Population Mitochondria Different-Phenotype (%) [5]: 1% and 3% | Population Mitotic Cells (%) [5]: 10% and 18% | Population Normal (%) [5]: 98% and 99% | Population Pyknosed Nuclei (%) [5]: 8% and 7% | Population Tubulin-Different-Phenotype (%) [5]: 0% and 2% | Total Cell Count [5]: 344 and 229 | Population Apoptotic (%) [6]: 91% and 84% | Population Fragmented Nuclei (%) [6]: 18% and 12% | Population Healthy Nuclei (%) [6]: 67% and 82% | Population Hoechst High Intensity Objects (%) [6]: 3% and 2% | Population Membrane Permeable-Phenotype (%) [6]: 6% and 10% | Population Mitochondria Different-Phenotype (%) [6]: 1% and 2% | Population Mitotic Cells (%) [6]: 8% and 15% | Population Normal (%) [6]: 96% and 97% | Population Pyknosed Nuclei (%) [6]: 14% and 5% | Population Tubulin-Different-Phenotype (%) [6]: 4% | Total Cell Count [6]: 396 and 246

CN(C)C(=O)Cn1cc(-c2ccc(-c3cncc4ccccc34)cc2)cn1
Population Apoptotic (%) [1]: 68% and 69% | Population Fragmented Nuclei (%) [1]: 22% and 18% | Population Healthy Nuclei (%) [1]: 68% and 69% | Population Hoechst High Intensity Objects (%) [1]: 3% and 0% | Population Membrane Permeable-Phenotype (%) [1]: 8% and 6% | Population Mitochondria Different-Phenotype (%) [1]: 4% and 2% | Population Mitotic Cells (%) [1]: 31% and 30% | Population Normal (%) [1]: 96% and 99% | Population Pyknosed Nuclei (%) [1]: 9% and 11% | Population Tubulin-Different-Phenotype (%) [1]: 5% and 3% | Total Cell Count [1]: 240 and 110 | Population Apoptotic (%) [2]: 66% and 100% | Population Fragmented Nuclei (%) [2]: 21% and 18% | Population Healthy Nuclei (%) [2]: 67% and 75% | Population Hoechst High Intensity Objects (%) [2]: 5% and 3% | Population Membrane Permeable-Phenotype (%) [2]: 20% and 22% | Population Mitochondria Different-Phenotype (%) [2]: 12% and 19% | Population Normal (%) [2]: 94% and 96% | Population Pyknosed Nuclei (%) [2]: 10% and 5% | Population Tubulin-Different-Phenotype (%) [2]: 14% and 23% | Total Cell Count [2]: 205 and 98 | Population Apoptotic (%) [3]: 100% and 90% | Population Fragmented Nuclei (%) [3]: 21% and 15% | Population Healthy Nuclei (%) [3]: 69% and 76% | Population Hoechst High Intensity Objects (%) [3]: 3% and 1% | Population Membrane Permeable-Phenotype (%) [3]: 5% and 8% | Population Mitochondria Different-Phenotype (%) [3]: 2% and 6% | Population Mitotic Cells (%) [3]: 0% and 9% | Population Normal (%) [3]: 96% and 98% | Population Pyknosed Nuclei (%) [3]: 8% | Population Tubulin-Different-Phenotype (%) [3]: 4% | Total Cell Count [3]: 278 and 127 | Population Apoptotic (%) [4]: 54% and 80% | Population Fragmented Nuclei (%) [4]: 25% and 11% | Population Healthy Nuclei (%) [4]: 64% and 84% | Population Hoechst High Intensity Objects (%) [4]: 3% and 2% | Population Membrane Permeable-Phenotype (%) [4]: 19% and 16% | Population Mitochondria Different-Phenotype (%) [4]: 9% and 15% | Population Mitotic Cells (%) [4]: 45% and 20% | Population Normal (%) [4]: 96% and 97% | Population Pyknosed Nuclei (%) [4]: 9% and 4% | Population Tubulin-Different-Phenotype (%) [4]: 10% and 14% | Total Cell Count [4]: 244 and 110 | Population Apoptotic (%) [5]: 87% and 88% | Population Fragmented Nuclei (%) [5]: 18% and 20% | Population Healthy Nuclei (%) [5]: 69% and 67% | Population Hoechst High Intensity Objects (%) [5]: 2% and 3% | Population Membrane Permeable-Phenotype (%) [5]: 6% and 12% | Population Mitochondria Different-Phenotype (%) [5]: 3% and 9% | Population Mitotic Cells (%) [5]: 12% and 11% | Population Normal (%) [5]: 97% and 96% | Population Pyknosed Nuclei (%) [5]: 12% and 11% | Population Tubulin-Different-Phenotype (%) [5]: 4% and 9% | Total Cell Count [5]: 333 and 163 | Population Apoptotic (%) [6]: 74% and 92% | Population Fragmented Nuclei (%) [6]: 22% and 21% | Population Healthy Nuclei (%) [6]: 62% and 68% | Population Hoechst High Intensity Objects (%) [6]: 2% | Population Membrane Permeable-Phenotype (%) [6]: 15% and 20% | Population Mitochondria Different-Phenotype (%) [6]: 8% and 14% | Population Normal (%) [6]: 97% | Population Pyknosed Nuclei (%) [6]: 14% and 9% | Population Tubulin-Different-Phenotype (%) [6]: 8% and 16% | Total Cell Count [6]: 302 and 149

O=C1NC(NC23CC4CC(CC(C4)C2)C3)=N/C1=C\c1ccc2ncsc2c1
Population Apoptotic (%) [1]: 51.02% and 44.83% | Population Fragmented Nuclei (%) [1]: 17.88% and 22.19% | Population Healthy Nuclei (%) [1]: 75% and 69.66% | Population Hoechst High Intensity Objects (%) [1]: 0.86% and 0% | Population Membrane Permeable-Phenotype (%) [1]: 0.97% and 3.63% | Population Mitochondria Different-Phenotype (%) [1]: 0% and 3.23% | Population Mitotic Cells (%) [1]: 48.98% and 55.17% | Population Normal (%) [1]: 99.14% and 100% | Population Pyknosed Nuclei (%) [1]: 7.12% and 8.15% | Population Tubulin-Different-Phenotype (%) [1]: 0.58% and 2.82% | Total Cell Count [1]: 694 and 356 | Population Apoptotic (%) [2]: 44.44% and 38.46% | Population Fragmented Nuclei (%) [2]: 64.07% and 81% | Population Healthy Nuclei (%) [2]: 21.59% and 11.58% | Population Membrane Permeable-Phenotype (%) [2]: 0.82% and 0% | Population Mitochondria Different-Phenotype (%) [2]: 0% and 1.41% | Population Mitotic Cells (%) [2]: 55.56% and 61.54% | Population Normal (%) [2]: 52.03% and 84.32% | Population Pyknosed Nuclei (%) [2]: 14.34% and 7.42% | Population Tubulin-Different-Phenotype (%) [2]: 0% and 1.41% | Total Cell Count [2]: 1086 and 1454 | Population Apoptotic (%) [3]: 50% and 44.68% | Population Fragmented Nuclei (%) [3]: 19.28% and 20.63% | Population Healthy Nuclei (%) [3]: 75.17% and 67.96% | Population Hoechst High Intensity Objects (%) [3]: 0.69% and 0% | Population Membrane Permeable-Phenotype (%) [3]: 1.48% and 2.86% | Population Mitochondria Different-Phenotype (%) [3]: 0.37% and 5.71% | Population Mitotic Cells (%) [3]: 50% and 55.32% | Population Normal (%) [3]: 99.31% and 100% | Population Pyknosed Nuclei (%) [3]: 5.55% and 11.41% | Population Tubulin-Different-Phenotype (%) [3]: 2.03% and 2.86% | Total Cell Count [3]: 726 and 412 | Population Apoptotic (%) [4]: 45.1% and 35.71% | Population Fragmented Nuclei (%) [4]: 58.49% and 84.85% | Population Healthy Nuclei (%) [4]: 17.9% and 8.37% | Population Membrane Permeable-Phenotype (%) [4]: 0% | Population Mitochondria Different-Phenotype (%) [4]: 0% | Population Mitotic Cells (%) [4]: 54.9% and 64.29% | Population Normal (%) [4]: 60.11% and 86.9% | Population Tubulin-Different-Phenotype (%) [4]: 0% | Total Cell Count [4]: 1078 and 1664 | Population Apoptotic (%) [5]: 50% and 51.75% | Population Fragmented Nuclei (%) [5]: 22.08% and 20.53% | Population Healthy Nuclei (%) [5]: 72.6% and 58% | Population Hoechst High Intensity Objects (%) [5]: 3.35% and 1.12% | Population Membrane Permeable-Phenotype (%) [5]: 1.27% and 2.27% | Population Mitochondria Different-Phenotype (%) [5]: 0.32% and 9.42% | Population Mitotic Cells (%) [5]: 50% and 48.25% | Population Normal (%) [5]: 96.65% and 98.88% | Population Tubulin-Different-Phenotype (%) [5]: 2.23% and 2.6% | Total Cell Count [5]: 895 and 537 | Population Apoptotic (%) [6]: 51.13% and 47.24% | Population Fragmented Nuclei (%) [6]: 58.82% and 85.02% | Population Healthy Nuclei (%) [6]: 12.73% and 6.82% | Population Hoechst High Intensity Objects (%) [6]: 31% and 15.76% | Population Membrane Permeable-Phenotype (%) [6]: 0% and 1.89% | Population Mitochondria Different-Phenotype (%) [6]: 0% and 0.94% | Population Mitotic Cells (%) [6]: 48.87% and 52.76% | Population Normal (%) [6]: 69% and 84.24% | Population Tubulin-Different-Phenotype (%) [6]: 0% | Total Cell Count [6]: 1355 and 1846
